Series [1] in a line: Drug metabolism in human liver microsomes at 1 uM after 15 mins. The series is classed as ADME, Microsome. Particulars: read-out: Drug metabolism. Put shortly:
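Human liver microsome incubation at 37 °C for 15 min with compound at 1 µM; turnover expressed as percent of compound metabolized.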
(In general: Microsomes from liver hold many membrane-bound enzymes, among them those of drug oxidation.)

Series [2] can be described thus: Plasma clearance in rat at 2 mg/kg, iv. The series is classed as ADME, organism-based. Details: dose 2 mg/kg, route intravenous. An outline of the steps: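 Single intravenous dose of 2 mg/kg in rats. The formulation is typically 1 mg/mL in PEG400/ethanol/saline (70/20/10). Clearance values are averages from two or three animals. High is >3 L/h/kg (>70% liver blood flow) and low is <1.3 L/h/kg (<30%).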

A short description of series [3]: Cytotoxicity against human MT4 cells. Type of series: cell-based.
The test system of series [4] is Human immunodeficiency virus 1. The series can be described thus: Antiviral activity against wild type Human immunodeficiency virus 1 3B infected in human MT4 cells assessed as inhibition of viral replication. The series is classed as functional, organism-based. Put shortly: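 EC50 values are averages of at least two independent experiments (typically three to four), each run in quadruplicate. For the serum-shifted line, the same antiviral assay includes 50% human serum, used as a functional measure of plasma protein binding.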

Series [5] concerns Human immunodeficiency virus 1. The series can be described thus: Antiviral activity against wild type Human immunodeficiency virus 1 3B infected in human MT4 cells assessed as inhibition of viral replication in presence of 50% human serum.

Experimental findings from ChEMBL document CHEMBL2321652, “Design and synthesis of HIV-1 protease inhibitors for a long-acting injectable drug application” (Bioorg Med Chem Lett, 2013) are described below.

What is called clearance is a measure of how efficiently the substance is removed, as volume per time. By CC50 is commonly meant the concentration that lowers cell viability or growth by half. A lower CC50 goes with greater toxicity to the cells. What is called EC50 is the concentration at which the effect is half-maximal.

Take `COC(=O)N[C@H](C(=O)N[C@@H](Cc1ccc(-c2ccc(OC)nc2)cc1)[C@@H](O)C[C@@H](Cc1ccccc1F)C(=O)N[C@H]1c2cccc(F)c2OC[C@H]1O)C(C)(C)C`: the metabolised at 0.25 h, 1 µM in series [1] was 98%. The compound further showed a clearance in series [2] of 88.3 mL/min/kg. Further, the CC50 in series [3] is over 10000 nM. Besides, the EC50 amounted to 2.8 nM in series [4] and 6.9 nM in series [5].

Take `COC(=O)N[C@H](C(=O)N[C@@H](Cc1ccc(-c2ccc(OC)nc2)cc1)[C@@H](O)C[C@@H](Cc1ccccc1F)C(=O)N[C@H]1c2cc(F)cc(Cl)c2OC[C@H]1O)C(C)(C)C`: the metabolised at 0.25 h, 1 µM in series [1] amounted to 8%. This compound also showed a clearance in series [2] of 31.7 mL/min/kg. In series [3], this compound registered a 50% cytotoxic concentration (CC50) of over 10000 nM. Moreover, the EC50 in series [4] was 2.6 nM; in series [5], 8.4 nM.

As to `COC(=O)N[C@H](C(=O)N[C@@H](Cc1ccc(-c2ccc(OC)nc2)cc1)[C@@H](O)C[C@@H](Cc1ccccc1F)C(=O)N[C@H]1c2cc(Cl)cc(F)c2OC[C@H]1O)C(C)(C)C`, the metabolised at 0.25 h, 1 µM in series [1] is 23%. This compound also registered a CC50 in series [3] of over 10000 nM. Also, the 50% effective concentration (EC50) was determined as 4.1 nM in series [4] and 16 nM in series [5].

Regarding `COC(=O)N[C@H](C(=O)N[C@@H](Cc1ccc(-c2ccc(OC)nc2)cc1)[C@@H](O)C[C@@H](Cc1ccccc1F)C(=O)N[C@H]1c2cc(C)ccc2OC[C@H]1O)C(C)(C)C`, the metabolised at 0.25 h, 1 µM in series [1] turned out to be 63%. This compound showed a clearance in series [2] of 46.7 mL/min/kg. The compound further gave a cytotoxic concentration (CC50) in series [3] of over 10000 nM. In addition, the concentration for a half-maximal effect (EC50) in series [4] stood at 0.9 nM; in series [5] it was 7.7 nM.

Take `COC(=O)N[C@H](C(=O)N[C@@H](Cc1ccc(-c2ccc(OC)nc2)cc1)[C@@H](O)C[C@@H](Cc1ccccc1F)C(=O)N[C@H]1c2cc(C)cc(F)c2OC[C@H]1O)C(C)(C)C`: the metabolised at 0.25 h, 1 µM in series [1] came to 48%. This compound showed a clearance in series [2] of 83.3 mL/min/kg. Also, in series [3], the CC50 is over 10000 nM. In addition, the values for the concentration for a half-maximal effect (EC50) in series [4] and in series [5] were 2.8 nM and 9.8 nM, respectively.

With `COC(=O)N[C@H](C(=O)N[C@@H](Cc1ccc(-c2ccc(OC)nc2)cc1)[C@@H](O)C[C@@H](Cc1ccccc1F)C(=O)N[C@H]1[C@H](C)CC[C@H]1O)C(C)(C)C`, the metabolised at 0.25 h, 1 µM in series [1] was 99%. Further, in series [2], the clearance was 78.3 mL/min/kg. The compound also registered a CC50 in series [3] of over 10000 nM. Also, the EC50 in series [4] was 1.1 nM; in series [5], 3.3 nM.

Take `COC(=O)N[C@H](C(=O)N[C@@H](Cc1ccc(-c2ccc(OC)nc2)cc1)[C@@H](O)C[C@@H](Cc1ccccc1F)C(=O)N[C@H]1CCCC[C@H]1O)C(C)(C)C`: in series [1], the metabolised at 0.25 h, 1 µM was 99%. The compound also had a clearance in series [2] of 86.7 mL/min/kg. Moreover, in series [3], the CC50 is over 10000 nM. The values for the EC50 in series [4] and in series [5] were 1.8 nM and 5.9 nM, respectively.

`COC(=O)N[C@H](C(=O)N[C@@H](Cc1ccc(-c2ccc(N(C)C)nc2)cc1)[C@@H](O)C[C@@H](Cc1ccccc1F)C(=O)N[C@H]1[C@H](C)CCC[C@H]1O)C(C)(C)C`: in series [1], the metabolised at 0.25 h, 1 µM stood at 99%. For the same compound, the clearance in series [2] is 93.3 mL/min/kg. Also, in series [3], the CC50 was over 10000 nM. Moreover, the values for the EC50 in series [4] and in series [5] were 1.1 nM and 4.9 nM, respectively.

For the compound `COC(=O)N[C@H](C(=O)N[C@@H](Cc1ccc(-c2ccc(OC)nc2)cc1)[C@@H](O)C[C@@H](Cc1ccccc1Cl)C(=O)N[C@H]1[C@H](C)CCC[C@H]1O)C(C)(C)C`, the metabolised at 0.25 h, 1 µM in series [1] came out at 99%. Moreover, in series [2], the clearance is 70 mL/min/kg. Further, in series [3], the CC50 is over 10000 nM. Besides, the results for the EC50 in series [4] and in series [5] were 1.1 nM and 7.1 nM, respectively.

Turning to `COC(=O)N[C@H](C(=O)N[C@@H](Cc1ccc(-c2ccc(OC)nc2)cc1)[C@@H](O)C[C@@H](Cc1cccc(OC(F)(F)F)c1)C(=O)N[C@H]1[C@H](C)CCC[C@H]1O)C(C)(C)C`, the metabolised at 0.25 h, 1 µM in series [1] was determined as 94%. The clearance in series [2] was 90 mL/min/kg. The compound also returned a half-maximal cytotoxic concentration (CC50) in series [3] of over 10000 nM. Moreover, the figures for the EC50 in series [4] and in series [5] were 0.9 nM and 3.2 nM, respectively.

As to `COC(=O)N[C@H](C(=O)N[C@@H](Cc1ccc(-c2ccc(OC)nc2)cc1)[C@@H](O)C[C@@H](Cc1ccccc1F)C(=O)N[C@H]1c2ccccc2OC[C@H]1O)C(C)(C)C`, the metabolised at 0.25 h, 1 µM in series [1] came out at 72%. This compound also showed a clearance in series [2] of 96.7 mL/min/kg. In series [3], this compound registered a CC50 of over 10000 nM. The EC50 was found to be 2.5 nM in series [4] and 6.6 nM in series [5].

Turning to `COC(=O)N[C@H](C(=O)N[C@@H](Cc1ccc(-c2ccc(OC)nc2)cc1)[C@@H](O)C[C@@H](Cc1ccccc1F)C(=O)N[C@H]1c2cc(Cl)ccc2OC[C@H]1O)C(C)(C)C`, the metabolised at 0.25 h, 1 µM in series [1] was 23%. This compound also had a clearance in series [2] of 7.83 mL/min/kg. In series [3], this compound came in with a CC50 of over 10000 nM. Further, the concentration for a half-maximal effect (EC50) in series [4] worked out at 2.7 nM; in series [5] it was 14 nM.

Take `COC(=O)N[C@H](C(=O)N[C@@H](Cc1ccc(-c2ccc(OC)nc2)cc1)[C@@H](O)C[C@@H](Cc1ccccc1Cl)C(=O)N[C@H]1c2cc(Cl)ccc2OC[C@H]1O)C(C)(C)C`: the metabolised at 0.25 h, 1 µM in series [1] was 5%. The clearance in series [2] is 23.3 mL/min/kg. The cytotoxic concentration (CC50) in series [3] is over 10000 nM. The half-maximal effective concentration (EC50) in series [4] came out at 3.9 nM; in series [5], 13 nM.

With `COC(=O)N[C@H](C(=O)N[C@@H](Cc1ccc(-c2ccc(OC)nc2)cc1)[C@@H](O)C[C@@H](Cc1cccc(OC(F)(F)F)c1)C(=O)N[C@H]1c2cc(Cl)ccc2OC[C@H]1O)C(C)(C)C`, the metabolised at 0.25 h, 1 µM in series [1] is 0%. The CC50 in series [3] is over 10000 nM. The EC50 in series [4] was determined as 4.2 nM; in series [5], 24 nM.

On to `COC(=O)N[C@H](C(=O)N[C@@H](Cc1ccc(-c2ccc(OC)nc2)cc1)[C@@H](O)C[C@@H](Cc1ccccc1F)C(=O)N[C@H]1c2cccc(Cl)c2OC[C@H]1O)C(C)(C)C`, for which the metabolised at 0.25 h, 1 µM in series [1] was 47%. The compound further had a clearance in series [2] of 65 mL/min/kg. In series [3], the half-maximal cytotoxic concentration (CC50) was over 10000 nM. The EC50 came out at 2.4 nM in series [4] and 5.3 nM in series [5].

On to `COC(=O)N[C@H](C(=O)N[C@@H](Cc1ccc(-c2ccc(OC)nc2)cc1)[C@@H](O)C[C@@H](Cc1ccccc1F)C(=O)N[C@H]1c2cc(F)ccc2OC[C@H]1O)C(C)(C)C`, for which, in series [1], the metabolised at 0.25 h, 1 µM is 48%. Also, the clearance in series [2] is 35 mL/min/kg. The CC50 in series [3] was over 10000 nM. Also, the EC50 was 1.2 nM in series [4] and 5.8 nM in series [5].

On to `Cc1cccc(C)c1OCC(=O)N[C@@H](Cc1ccccc1)[C@@H](O)C[C@H](Cc1ccccc1)NC(=O)[C@H](C(C)C)N1CCCNC1=O` [LOPINAVIR], for which the half-maximal cytotoxic concentration (CC50) in series [3] is over 10000 nM. Further, the 50% effective concentration (EC50) in series [4] is 13 nM.
